What all share (format): functional
The subject of assay [1] is Mycobacterium tuberculosis. The assay is described as follows: Antimycobacterial activity against multidrug resistant Mycobacterium tuberculosis at 0.05 ug/ml after 72 hrs by LRP assay. The method, boiled down: (§1)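 Luciferase reporter phage assay on M. tuberculosis (H37Rv, or clinical isolates resistant to S, H, R and E). Each sample had two drug-free controls and four drug concentrations, incubated 72 h at 37 °C. High-titer phAE129 phage plus 0.1 M CaCl₂ was added, then 4 h at 37 °C. Equal volume D-luciferin (0.3 mM, pH 4.5 citrate) was added; RLU integrated 10 s, duplicate mean; % RLU reduction vs control.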

Assay [2] relates to Mycobacterium tuberculosis. The assay is described as follows: Antimycobacterial activity against multidrug resistant Mycobacterium tuberculosis at 0.5 ug/ml after 72 hrs by LRP assay. The method, boiled down: as §1
In assay [3] the test system is Mycobacterium tuberculosis. Put plainly: Antimycobacterial activity against multidrug resistant Mycobacterium tuberculosis at 5 ug/ml after 72 hrs by LRP assay. The method, boiled down:
as §1

For assay [4], the system named is Mycobacterium tuberculosis. Put plainly: Antimycobacterial activity against multidrug resistant Mycobacterium tuberculosis at 10 ug/ml after 72 hrs by LRP assay. The gist of the method: as §1

Results on 11 compounds are retold here after ChEMBL document CHEMBL1154054, “Novel 4-(morpholin-4-yl)-N'-(arylidene)benzohydrazides: synthesis, antimycobacterial activity and QSAR investigations” (Eur J Med Chem, 2009).

As to `O=C(N/N=C/c1ccc(F)cc1)c1ccc(N2CCOCC2)cc1`, the Activity in assay [1] worked out at 83.22%; in assay [2], 86.33%; in assay [3], 93.28%; in assay [4], 95.09%.
In the case of `O=C(N/N=C1\C=CCO1)c1ccc(N2CCOCC2)cc1`, the Activity in assay [1] was determined as 58.54%; in assay [2], 86.92%; in assay [3], 92.52%; in assay [4], 93.72%.
Taken in the same sequence, the figures for `Cc1ccc(/C=N/NC(=O)c2ccc(N3CCOCC3)cc2)cc1` were 48.49%, 87.24%, 90.83% and 91.37%.
On to `O=C(N/N=C/c1ccc(O)cc1)c1ccc(N2CCOCC2)cc1`, for which the Activity in assay [1] is listed as 43.92%; in assay [2], 73.58%; in assay [3] it was 88.08%; in assay [4], 88.45%.
Taken in the same sequence, the figures for `COc1ccc(/C=N/NC(=O)c2ccc(N3CCOCC3)cc2)cc1` were 56.53%, 82.97%, 89.33% and 90.36%.
In the same order, the values of `NNC(=O)c1ccncc1` [ISONIAZID] are 84.37%, 89.6%, 95.85% and 94.7%.
Consider `COc1cc(/C=N/NC(=O)c2ccc(N3CCOCC3)cc2)cc(OC)c1OC`, for which the Activity is given as 35.83% in assay [1], 96.88% in assay [2], 90.29% in assay [3] and 90.24% in assay [4].
In the same order, the values of `O=C(N/N=C\C=C\c1ccccc1)c1ccc(N2CCOCC2)cc1` are 55.7%, 85.67%, 91.61% and 92.1%.
For `CN(C)c1ccc(/C=N/NC(=O)c2ccc(N3CCOCC3)cc2)cc1`, the Activity in assay [1] is reported as 48.14%; in assay [2] it was 90.72%; in assay [3] it was 93.18%; in assay [4], 95.02%.
In the same order, the values of `O=C(N/N=C/c1ccc(Cl)cc1)c1ccc(N2CCOCC2)cc1` are 67.15%, 89.91%, 91.19% and 94.29%.
In the same order, the values of `O=C(N/N=C/c1cccc([N+](=O)[O-])c1)c1ccc(N2CCOCC2)cc1` are 29.92%, 87.17%, 90.07% and 88.86%.
